High-throughput results from PubChem BioAssay.
ANO1 activ = TMEM16A chloride channel activators or potentiators, primary screen, cell-based, HTS. B-score at 10 µM. Anoctamin-1 (Mus musculus), Q8BHY3. actives 0.3% (n = 340,000). HEK293 TMEM16A/YFP-H148Q/I152L, iodide quench fluorescence; stronger effect = lower value;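 active means fluorescence-ratio B-score plate-corrected deviation score at least 3 library SD below zero, with starting fluorescence score within 5 deviations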;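 further: channel opened by trigger with iodide after compound preincubation; score built on the fluorescence ratio of max minus min over baseline; more negative score means more quench and so TMEM16A activation or potentiation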
MC4R antag cAMP = MC4R antagonists of cAMP signaling, primary screen, cell-based, TR-FRET, antagonist arm of biased-ligand search. Melanocortin receptor 4 (Homo sapiens), P32245. MC4R-expressing cells, MTII-stimulated cAMP, LANCE TR-FRET. inhibition, % at 6.5 µM. actives 0.48% (n = 360,000);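 active means inhibition above its plate's cutoff, the mean of tested wells on that plate plus 3 SD, cut at about 29% in these data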;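 further: 0% = Melanotan II alone and 100% = Melanotan II plus saturating MCL0020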
Target sequence (P32245 whole entry, looked up): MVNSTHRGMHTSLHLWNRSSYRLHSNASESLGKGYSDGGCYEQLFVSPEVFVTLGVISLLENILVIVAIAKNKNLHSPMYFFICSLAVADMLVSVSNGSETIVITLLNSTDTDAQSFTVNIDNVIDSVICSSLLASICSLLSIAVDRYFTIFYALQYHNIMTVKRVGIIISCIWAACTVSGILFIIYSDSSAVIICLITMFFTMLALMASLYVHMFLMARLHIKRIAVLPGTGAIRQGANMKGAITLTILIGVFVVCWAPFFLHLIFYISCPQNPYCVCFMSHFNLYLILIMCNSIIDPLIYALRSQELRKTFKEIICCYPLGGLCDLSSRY
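System: U2OS cells stably expressing human melanocortin 4 receptor (MC4R). Reagent: Melanotan II challenge after compound preincubation. Doses: 6.5 µM. Times: 30-min compound, 1-h challenge, 1-h detection, room temperature. Measured by: TR-FRET with Eu-cAMP and labeled anti-cAMP, 671 nm. Replicates: singlicate.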
CSC inhib = cancer stem cell viability inhibitors, primary screen, luminescence. cancer stem cell-like cells viability. inhibition, % at 7.5 µM. actives 1.1% (n = 300,000). AID 2717, 2010; in the data active means inhibition above about 75%; tested in HMLE shEcad cells
TMEM16A inh = TMEM16A chloride channel inhibitors, primary screen, cell-based, HTS; normalized B-score (activity score, 25-100; higher = stronger inhibition) at 10 µM; HEK293 TMEM16A/YFP iodide influx fluorescence, ionomycin; actives 1.2% (n = 310,000); Anoctamin-1 (Mus musculus), Q8BHY3;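 active means ratio plate-corrected score three or more library SD toward inhibition, starting fluorescence score within five deviations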;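 further: score derived from kinetic fluorescence span divided by baseline fluorescence per well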
MC4R ag barr = MC4R agonists recruiting beta-arrestin, primary screen, cell-based, luminescence, agonist arm of biased-ligand search. Melanocortin receptor 4 (Homo sapiens), P32245. U2OS MC4R beta-arrestin complementation; percent of melanotan II response, DMSO zero. activation, % at 8.9 µM. actives 0.98% (n = 360,000);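 active means activation above a per-plate cutoff, the mean activation of sample wells on that plate plus 3 SD, cut at about 8% in these data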
Beta cell apopt = inhibitors of cytokine-induced beta cell apoptosis, primary screen, luminescence | INS-1E cytokine-induced death, ATP luminescence, 48 h; percent of positive-control rescue, neutral wells zero | protection from apoptosis, % (no concentration beside the values) | actives 0.8% (n = 300,000);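 active means Every replicate reaches about 75%, or at least half do and their mean reaches it too, limit read from the data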;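 further: 0% = cytokine-treated negative control wells and 100% = positive control rescue; higher means more ATP so stronger rescue from cytokine killing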
U2OS cAMP counter = nonselective cAMP signaling inhibitors, parental cells, counter-screen for MC4R biased antagonist project, cell-based, TR-FRET, U2OS, forskolin, triplicate; shares compounds with MC4R antag cAMP; LANCE TR-FRET; inhibition, % at 6.5 µM; actives 26% (n = 1,600);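 active means mean inhibition over triplicates above the low-control well mean plus 3 SD, set per campaign, cut at about 13% in these data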;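 further: signal is single emission at 671 nm which falls as cellular cAMP rises; 0% = forskolin-stimulated wells and 100% = buffer without forskolin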
MC4R cAMP antag = MC4R cAMP antagonists, retest, confirmation, cell-based, TR-FRET; shares compounds with MC4R antag cAMP; actives 27% (n = 1,600); inhibition, % at 6.5 µM; MC4R-expressing cells, MTII-stimulated cAMP; in the data active means inhibition above about 29%;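 further: 0% = agonist stimulated wells alone and 100% = agonist stimulated wells plus saturating reference antagonist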
The depositor's hits bear a star; i = inactive; nt = not tested or not shown. Hits are enriched below; roughly 3.8% of the tested compounds scored in any of these assays.

SMILES | ANO1 activ | MC4R antag cAMP | CSC inhib | TMEM16A inh | MC4R ag barr | Beta cell apopt | others
COc1cc(C(C)=NNC(=O)c2ccncc2)ccc1O | i | 11 | nt | nt | -2 | nt
CC(CNC(=O)CCC(=O)N1CCOc2ccccc21)c1ccccc1 (stereo unspecified) | i | -2 | -2 | i | 2 | -3
Cc1ccccc1C(=O)NCC(=O)OCCOc1ccc(C(C)C)c(C)c1 | i | -2 | 32 | i | 0 | -5
COc1ccc(/C=C/C(=O)Nc2ccccc2)cc1OC | i | 5 | -4 | i | 2 | 4
CC(C)(C)c1ccc(C(=O)Nc2sc3c(c2C(=O)O)CCC3)cc1 | i | 30* | 15 | 100* | 0 | 8 | U2OS cAMP counter=0;MC4R cAMP antag=4
CCN(CC)CCOC(=O)c1ccc(N/C=C(/C#N)c2nc(-c3ccc(OC)cc3)cs2)cc1 | i | -3 | 9 | i | 1 | 9
CCS(=O)(=O)N1CCN(S(=O)(=O)c2ccc(Cl)s2)CC1 | i | 3 | -12 | i | 1 | -1
COc1ccc(CNC(=O)COC(=O)[C@H](Cc2c[nH]c3ccccc23)NC(=O)c2cccs2)cc1 | i | 43* | nt | i | -3 | -8 | U2OS cAMP counter=22*;MC4R cAMP antag=14
CSc1ccccc1C(=O)Nc1c(C)cccc1C | i | 32* | -2 | i | 2 | -5 | U2OS cAMP counter=-2;MC4R cAMP antag=-11
NC1=NN(c2c(Cl)cc(Cl)cc2Cl)C(=O)C1 | i | 7 | nt | nt | 0 | nt
COc1ccc(CNC(=O)Nc2nc(C(N)c3ccccc3)cs2)cc1 (stereo unspecified) | nt | 7 | nt | nt | 0 | nt
CC(C)C[C@H](N)c1nnc(S(=O)(=O)Cc2ccc(F)cc2)o1 | i | 43* | 77* | i | -4 | 12 | U2OS cAMP counter=23*;MC4R cAMP antag=36*
Cn1cnnc1SCC(=O)N1CCc2ccccc21 | i | 8 | 2 | i | -2 | -7
C[C@H](CO)N1C[C@H](C)[C@@H](CN(C)S(=O)(=O)c2cn(C)cn2)Oc2c(NS(=O)(=O)c3cccs3)cccc2C1=O | nt | -3 | nt | nt | 0 | nt
CC(=O)Nc1ccc2nc(NC(=O)c3cccnc3)sc2c1 | i | 4 | -2 | i | -1 | -5
CC(C)(C)NC(=S)N/N=C/c1c(Cl)cccc1Cl | i | 4 | 0 | i | -1 | 1
CC(C)(C)OC(=O)NCCCCCNC(=O)c1[nH]cnc1C(=O)Nc1cc(Br)ccc1F | nt | 33* | nt | nt | 2 | nt | U2OS cAMP counter=4;MC4R cAMP antag=3
COc1ccc(-c2cnc3nc[nH]c(=O)c3n2)cc1 | i | 29* | -11 | i | 2 | 3 | U2OS cAMP counter=-2;MC4R cAMP antag=-2
COc1ccc(S(N)(=O)=O)cc1C(=O)OCC(=O)N1CCCC(C)C1 (stereo unspecified) | i | 2 | -21 | nt | -2 | 1
Cc1cccc(N2C(=O)C(O)=C(C(=O)c3cccs3)C2c2ccccc2)n1 (stereo unspecified) | i | 30* | 0 | i | -1 | -4 | U2OS cAMP counter=6;MC4R cAMP antag=17
O=C1C(NS(=O)(=O)c2ccc(Br)cc2)=C(N2CCCCC2)C(=O)c2ccccc21 | i | -3 | 8 | i | -1 | 20
